What was measured:
Beta-secretase 1 [1] = molecular target: T1, Beta-secretase 1 (Homo sapiens, UniProt P56817); test: Inhibition of human recombinant BACE1 using Glu-Ile-Asp-Leu-Met-Val-Leu-Asp as substrate incubated for 60 mins prior to substrate addition measured after 60 mins by FRET assay
Beta-secretase 1 [2] = molecular target: T1, Beta-secretase 1; test: Inhibition of BACE1 in human HEK293 cells expressing APP Swedish mutant assessed as inhibition of amyloid beta (1 to 40) production after overnight incubation by sandwich ELISA; type: cell-based
Rattus norvegicus = test: Antialzheimer activity in Sprague-Dawley rat assessed as reduction in amyloid beta 40 level in CSF at 30 mg/kg, po at 4 hrs by immunoassay relative to control; type: functional; set-up: scale not given: the % may be the effect or the level left
Outline: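 At the set time they were euthanized with CO2 for 2 min. CSF was drawn from the cisterna magna with a 30 gauge needle, frozen on dry ice, stored at −80 °C, then assayed for Aβ40 by Meso Scale immunoassay.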

T1 sequence (P56817 whole entry): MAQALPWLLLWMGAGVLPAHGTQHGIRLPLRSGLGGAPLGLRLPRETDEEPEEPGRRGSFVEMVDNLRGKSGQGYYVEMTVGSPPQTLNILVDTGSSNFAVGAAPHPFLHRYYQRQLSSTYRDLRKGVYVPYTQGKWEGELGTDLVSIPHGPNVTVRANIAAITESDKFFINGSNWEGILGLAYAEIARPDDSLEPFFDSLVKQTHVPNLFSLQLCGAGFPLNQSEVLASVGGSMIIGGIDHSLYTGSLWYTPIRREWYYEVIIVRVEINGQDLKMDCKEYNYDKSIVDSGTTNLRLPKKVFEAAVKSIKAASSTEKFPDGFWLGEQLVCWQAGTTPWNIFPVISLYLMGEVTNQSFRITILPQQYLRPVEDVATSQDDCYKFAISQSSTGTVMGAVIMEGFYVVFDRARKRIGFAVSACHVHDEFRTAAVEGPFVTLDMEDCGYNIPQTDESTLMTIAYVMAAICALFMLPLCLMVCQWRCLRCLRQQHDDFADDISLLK

SMILES | IC50 (Beta-secretase 1 [1]) [nM] | IC50 (Beta-secretase 1 [2]) [nM] | Activity (Rattus norvegicus) [%]
CC(C)(C)Cc1cnc2c(c1)[C@@H](NC[C@@H](O)[C@H](Cc1ccc3c(c1)OCO3)NC(=O)c1cccnc1)CC1(CCC1)O2 | 26.1 | 67.6 | –
CC(C)(C)Cc1cnc2c(c1)[C@@H](NC[C@@H](O)[C@H](Cc1ccc3c(c1)OCO3)NC(=O)c1ccc(F)nc1)CC1(CCC1)O2 | 48.4 | 69.5 | –
CC(C)C(=O)N[C@@H](Cc1ccc2c(c1)OCO2)[C@H](O)CN[C@H]1CC2(CCC2)Oc2ncc(CC(C)(C)C)cc21 | – | 812 | –
CC(C)(C)Cc1cnc2c(c1)[C@@H](NC[C@@H](O)[C@H](Cc1ccc3c(c1)OCO3)NC(=O)c1ccccc1F)CC1(CCC1)O2 | 76.6 | 1150 | –
CC(=O)N[C@@H](Cc1ccc(OC(F)F)c(OC(F)F)c1)[C@H](O)CN[C@H]1CC2(CCC2)Oc2ncc(CC(C)(C)C)cc21 | 35.2 | 238 | –
CC(=O)N[C@@H](Cc1ccc2c(c1)OCO2)[C@H](O)CN[C@H]1CC2(CCC2)Oc2ncc(CC(C)(C)C)cc21 | 8 | 5.5 | 52

The remaining compounds from weak to strong by IC50 (Beta-secretase 1 [2]), led by results:

IC50 (Beta-secretase 1 [1]) [nM] | IC50 (Beta-secretase 1 [2]) [nM] | SMILES | Activity (Rattus norvegicus) [%]
33.2 | 64.3 | CC(C)(C)Cc1cnc2c(c1)[C@@H](NC[C@@H](O)[C@H](Cc1ccc3c(c1)OCO3)NC(=O)c1cccnc1F)CC1(CCC1)O2 | –
– | 55.5 | C[C@@H](F)C(=O)N[C@@H](Cc1ccc2c(c1)OCO2)[C@H](O)CN[C@H]1CC2(CCC2)Oc2ncc(CC(C)(C)C)cc21 | –
20.4 | 27.5 | CC(C)(C)Cc1cnc2c(c1)[C@@H](NC[C@@H](O)[C@H](Cc1ccc3c(c1)OCO3)NC(=O)[C@@H]1CCCO1)CC1(CCC1)O2 | –
5.4 | 16.8 | COCC(=O)N[C@@H](Cc1ccc2c(c1)OCO2)[C@H](O)CN[C@H]1CC2(CCC2)Oc2ncc(CC(C)(C)C)cc21 | –
18.2 | 9.3 | COc1ccc(C[C@H](NC(C)=O)[C@H](O)CN[C@H]2CC3(CCC3)Oc3ncc(CC(C)(C)C)cc32)cc1OC | –
